# Rows were chosen to be rich in hits. Some 3.6% of all compounds tested hit in one or more screens of this group.
# NadD inh = inhibitors of Staphylococcus aureus NadD; purified NadD enzyme, colorimetric absorbance read-out; inhibition, % at 20 µM; 360,000 tested, 0.78% active; in the data active means inhibition above about 26%
# ATG4B inhibitor = ATG4B (human) cysteine protease inhibition; Q9Y4P1; ATG4B cleavage of LC3-PLA2, NBD-HPC fluorescence, 1 h; inhibition, % at 8.33 µM; 340,000 tested, 0.51% active; in the data active means inhibition above about 40%
# SENP1 FRET inh = SENP1 (human) catalytic domain inhibition; Q9P0U3; recombinant SENP1 catalytic domain, CyPet-SUMO1-YPet FRET cleavage; inhibition, % at 10 µM; 360,000 tested, 0.21% active; AID 624204;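 active means inhibition at least 30% at 10 µM, raw YFP signal under a set limit, fluorescence ratio 0.5 to 1.5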;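 further: 0% = enzyme with DMSO and 100% = no enzyme wells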
# Target sequence (Q9P0U3 419-644 limits assumed): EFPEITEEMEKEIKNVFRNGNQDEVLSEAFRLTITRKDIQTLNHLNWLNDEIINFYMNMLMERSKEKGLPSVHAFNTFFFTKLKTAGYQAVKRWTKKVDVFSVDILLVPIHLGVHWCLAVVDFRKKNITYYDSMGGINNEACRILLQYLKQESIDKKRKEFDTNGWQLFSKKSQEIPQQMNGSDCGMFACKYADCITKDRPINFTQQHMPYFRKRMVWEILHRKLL
#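 Material – human SENP1 catalytic domain · Input – SENP1 enzyme, 20 pM final · Compound dosing – single concentration of 10 µM compound, 0.5% DMSO final · Timing – enzyme reaction for 50 min at room temperature, dark · Measured by – FRET fluorescence in CFP and YFP emission channels · Control set – no-enzyme wells low, DMSO-plus-enzyme wells high control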
# UCH37 DUB inh = human UCH37 deubiquitinating enzyme inhibition. Q9Y5K5. purified proteasome/UCH37, Ub-AMC cleavage fluorescence. inhibition, % (no concentration beside the values). AID 588478. 330,000 tested, 0.33% active;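 active means mean inhibition over replicate wells above about 20%, limit read from the data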;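 further: 0% = compound-free wells with enzyme and 100% = wells lacking proteasome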
#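 Assay system: Proteasome-bound UCH37. Buffer or medium: pH 7.4 Tris-HCl (50 mM) with ovalbumin, ATP-MgCl2, DTT. Incubation: 30 min preincubation with enzyme, 25 min cleavage at room temperature. Measured by: fluorescence, ex 355 nm, em 460 nm. Read-out basis: percent inhibition. Control set: wells without proteasome as full block, compound-free enzyme plus substrate as uninhibited.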
# GRIN3A LBD mod = modulates the human NR3A ligand-binding domain; NR3A LBD differential scanning fluorimetry, Tm shift; 0% = protein alone, 100% = glycine-bound protein; Tm shift relative to glycine control, % at 25 µM; 340,000 tested, 2.5% active;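 active means melting temperature shift of at least 10% of the positive control shift, at one fixed dose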
# * marks the source's active call; other numbers are inactive results; x = no result given.
SMILES,NadD inh,ATG4B inhibitor,SENP1 FRET inh,UCH37 DUB inh,GRIN3A LBD mod
O=[N+]([O-])c1ccc(C=Nn2cnc3ccccc32)s1,x,x,x,2.5,x
O=C(Nc1ccc(Cl)c(Cl)c1)Nc1nccs1,-5.1,1.2,-5.0,x,36.6*
O=C(NN=Cc1cn(-c2cccs2)nc1-c1ccccc1)c1ccccc1O,x,x,x,-117.6,x
Cc1cc(C)c(C)c(N=Nc2nc3ccccc3n2C)c1C,7.9,6.9,4.0,3.3,19.0*
CC(C)Cn1c(N)c(C(=O)COC(=O)c2c(O)c(Cl)cc(Cl)c2Cl)c(=O)n(C)c1=O,5.1,10.0,0.6,1.9,10.9*
COc1c(OC(C)=O)ccc(C=NNC(=O)c2ccc(Br)cc2)c1[N+](=O)[O-],x,x,x,6.2,x
Cc1ccc(C)c(N2C(=O)CSC2=NNC(=O)c2ccccc2Cl)c1,x,x,x,5.2,x
Cc1ccc(S(=O)(=O)N(C)C)cc1NC(=S)NC12CC3CC(CC(C3)C1)C2,4.4,-10.7,1.4,-0.1,-8.1
O=[N+]([O-])c1cccc(N/N=C/c2cc([N+](=O)[O-])ccc2O)c1,6.0,10.0,0.5,x,31.1*
CC(C)c1ccc(NC(=O)CN2C(=O)NC(Cc3c[nH]c4ccccc34)C2=O)cc1 (stereo not drawn),3.1,-17.6,-6.4,1.3,13.3*
CCCCSc1nnc(CSc2nc3nc(C)cc(C)n3n2)o1,-0.4,-3.9,2.7,0.6,12.2*
COc1ccc(C=NNC(=O)c2ccccc2O)cc1Cn1cc(Cl)cn1,x,x,x,-50.2,x
CN(N=Cc1cccnc1)c1cnc2ccccc2n1,x,x,x,-17.4,x
O=C1/C(=C/c2ccc(N3CCOCC3)o2)SC(=Nc2ccccc2)N1CCc1c[nH]c2ccccc12,40.1*,-2.6,-24.8,10.5,5.9
Cc1cc(/C=C2\C(=N)N3N=C(C(C)C)SC3=NC2=O)c(C)n1Cc1ccccc1,-6.4,-3.2,-6.1,1.9,1.2
O=Cc1ccc(OCCCOc2cccc3cccnc23)cc1,2.5,5.1,0.8,4.3,0.4
Oc1ccc(Cl)cc1C=NCCc1ccccc1,-0.2,42.9*,-18.5,-0.3,1.1
O=C(/C=C/c1c[nH]c2ccccc12)c1cccc2ccccc12,13.2,-1.8,-25.2,-7.3,27.6*
C[C@@H]1CCCCO[C@H](CN(C)C(=O)CCC(F)(F)F)[C@@H](C)CN([C@H](C)CO)C(=O)c2cc(NC(=O)c3ccncc3)ccc2O1,2.6,x,-4.6,x,x
O=[N+]([O-])c1cc(CN2CCCC2)c2cccnc2c1O,74.4*,18.5,0.2,x,-15.6
COc1ccc(C=Nc2oc(-c3ccccc3)cc2C#N)cc1OC,x,x,x,-5.8,x
Cc1c(/C=N\NC(=O)C2COc3ccc(C(C)(C)C)cc3O2)c2ccccc2n1C (stereo not drawn),22.1,9.6,2.9,x,10.1*
CC1=C(C(=O)Nc2ccccc2)C(c2ccc(C)o2)n2c(sc(=Cc3ccccc3)c2=O)=N1 (stereo not drawn),x,x,x,3.0,x
CC(=NNC(=O)CNC(=O)c1ccco1)c1ccc(Br)cc1,x,x,x,1.7,x
CC(O)=C(C#N)c1nc2ccccc2[nH]1,x,x,x,2.2,x
SMILES,NadD inh,ATG4B inhibitor,SENP1 FRET inh,UCH37 DUB inh,GRIN3A LBD mod
COc1ccccc1NC(=O)COc1ccc(C=NNS(=O)(=O)c2ccc(C)cc2)cc1,x,x,x,3.7,x
O=C(c1ccccc1)c1ccc(O)cc1O,0.4,-23.1,53.6*,10.2,0.3
O=C(CN1C(=O)/C(=C/c2ccccc2)SC1=S)NNC(=O)c1ccccc1O,36.7*,6.8,0.6,5.3,10.1*
CCOC(=O)c1c(C)nc2sc(C(=O)Nc3ccc(OC)cc3)c(N)c2c1-c1ccc(OC)cc1,3.2,-17.1,-29.5,-13.2,-3.2
Cc1ccc(NS(=O)(=O)c2sc3ccc(Cl)cc3c2C)cc1,-8.5,-11.2,0.8,3.2,16.3*
CC(=O)Nc1ccc2c(c1)C(=O)c1cccc(C(=O)O)c1-2,1.3,-1.2,0.7,x,14.0*
C(=NN1CCN(C2c3ccccc3-c3ccccc32)CC1)c1ccncc1,x,x,x,1.1,x
CC(C)NC(=O)c1sc2nc(-c3cccs3)cc(-c3cccs3)c2c1N,x,-3.7,x,-7.9,-5.0
Cc1ccc(NS(=O)(=O)c2ccc(NC(=O)c3ccccc3C(=O)O)cc2)c(C)c1,-8.1,-0.6,0.4,2.1,1.1
COc1ccc(C2=NOC(Cn3nc(-c4ccccc4)cc3C(=O)NCc3ccccc3OC)C2)cc1 (stereo not drawn),-5.2,-6.2,-2.0,1.2,24.5*
CCOc1ccc(S(=O)(=O)n2cc(-c3ccccc3)c(N)n2)cc1,-4.2,3.8,-2.1,5.8,-12.0
C=C1CCN(C(CC(C)C)C(=O)OC)S(=O)(=O)c2ccccc21 (stereo not drawn),0.7,1.4,1.0,1.2,-0.5
O=C(CN1C(=O)NC(Cc2ccccc2)C1=O)Nc1ccc(OC(F)(F)F)cc1 (stereo not drawn),-6.8,-5.5,2.6,x,15.2*
CC(C)=CCCC1=CCC(C=NNC(N)=O)C(C)C1 (stereo not drawn),x,x,x,2.8,x
COC(=O)c1sc(NC(=S)NNC(=O)c2c(Br)c(C)nn2C)c(C(=O)OC)c1C,9.5,5.0,-80.2,14.3,11.8*
